Test results from ChEMBL document CHEMBL4480397, “Discovery of a Natural-Product-Derived Preclinical Candidate for Once-Weekly Treatment of Type 2 Diabetes” (J Med Chem, 2019).
Activity calls are given as the source filed them. The calls are words filed in the database; no cut-off is given here.

Tests used:
[1] = Toxicity in ICR mouse assessed as effect on clinical signs at 30 mg/kg, po administered once daily for 14 consecutive days; type: organism-based; settings: in vivo
Outline: (§1)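 ICR mice dosed orally at 30 mg/kg once daily for 14 consecutive days. Endpoints were clinical signs, body weight, organ index, blood parameters and serum biochemistry, each compared with a control group.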

[2] = Plasma concentration in Sprague-Dawley rat at 2 mg/kg, po after 24 hrs by LC-MS-MS analysis; type: ADME, organism-based; settings: in vivo
[3] = AUCt in Sprague-Dawley rat at 1 mg/kg, iv by LC-MS-MS analysis; type: ADME, organism-based; settings: in vivo
[4] = Cmax in ICR mouse at 2 mg/kg, po by LC-MS-MS analysis; type: ADME, organism-based; parameters: dose 2 mg/kg, route oral; settings: in vivo
Outline: (§2)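 Male ICR mice (n = 4/group), fasted 2 h, given a single oral dose of 2 mg/kg. Baseline blood was taken into EDTA, then samples at 1, 2, 4, 6, 8, 24, 48, 72, 96 and 120 h. Plasma was kept at -80 °C and concentrations measured by LC/MS/MS. Parameters came from noncompartmental analysis; values are means.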

Mus musculus [5] = assay: Initial plasma concentration in ICR mouse at 2 mg/kg, po by LC-MS-MS analysis; type: ADME, organism-based; settings: in vivo; outline: as §2
[6] = Toxicity in ICR mouse assessed as effect on serum biochemical parameters at 30 mg/kg, po administered once daily for 14 consecutive days; type: organism-based; settings: in vivo; outline: as §1
Mus musculus [7] = assay: Anti-diabetic activity in 8 hrs-fasted ICR mouse assessed as reduction in blood glucose AUC (0 to 120 mins) at 3 mg/kg, po pretre at ed for 60 mins followed by glucose challenge and measured after 120 mins post glucose challenge by OGTT rel at ive to control; type: functional
Outline: (§3)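 Male ICR mice (n = 10/group), fasted 8 h, dosed orally at 0.03, 0.3 or 3 mg/kg in 0.5% CMC-Na 1 h before an oral glucose load of 3 g/kg. Glucometer readings at −60, 0, 15, 30, 60, 90 and 120 min. Glucose AUC0–120 min by the trapezoidal method; one-way ANOVA with Fisher's LSD against vehicle.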

Mus musculus [8] = assay: Anti-diabetic activity in db/db mouse assessed as reduction in fasting blood glucose at 3 mg/kg, po dosed once weekly for 8 weeks; type: functional; parameters: scale not given: the % may be the effect or the level left
[9] = Initial plasma concentration in Sprague-Dawley rat at 1 mg/kg, iv by LC-MS-MS analysis; type: ADME, organism-based
[10] = Plasma concentration in Sprague-Dawley rat at 2 mg/kg, po by LC-MS-MS analysis; type: ADME, organism-based; settings: in vivo
Mus musculus [11] = assay: Anti-diabetic activity in 6 hrs-fasted db/db mouse assessed as reduction in blood glucose AUC (0 to 120 mins) at 10 mg/kg, po pretre at ed for 60 mins followed by glucose challenge and measured after 120 mins post glucose challenge by OGTT rel at ive to control
[12] = Clearance in Sprague-Dawley rat at 1 mg/kg, iv by LC-MS-MS analysis; type: ADME, organism-based; settings: in vivo
Mus musculus [13] = assay: Anti-diabetic activity in ICR mouse assessed as inhibition of DPP4 in plasma at 3 mg/kg, po administered as single dose using Gly-Pro-AMC as substrate and measured after 7 days post dose by fluorometric assay relative to control; type: functional
Outline: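 Male ICR mice (n = 10/group), fasted 2 h, given single oral doses of 0.03–3 mg/kg in 0.5% CMC-Na, with pre-dose baseline blood. Blood was drawn at 1–168 h. […] DPP-4 was read continuously for 5 min at 37 °C with 10 µM Gly-Pro-AMC in 100 mM HEPES pH 7.5 containing 0.1 mg/mL BSA (ex 360/em 460 nm). % activity is the treated rate over each animal's own baseline rate.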

[14] = Toxicity in ICR mouse assessed as effect on blood parameter at 30 mg/kg, po administered once daily for 14 consecutive days; type: organism-based; settings: in vivo; outline: as §1
Mus musculus [15] = assay: Anti-diabetic activity in db/db mouse assessed as increase in glucose tolerance at 10 mg/kg, po dosed once weekly for 8 weeks by OGTT; type: functional, organism-based
[16] = Toxicity in db/db mouse assessed as induction of abnormal weight gain at 3 to 10 mg/kg, po dosed once weekly for 8 weeks; type: organism-based; settings: in vivo, 1344 h
[17] = Oral bioavailability in Sprague-Dawley rat at 2 mg/kg after 24 hrs by LC-MS-MS analysis; type: ADME, organism-based; settings: in vivo
[18] = AUC (0 to infinity) in ICR mouse at 2 mg/kg, po by LC-MS-MS analysis; type: ADME, organism-based; parameters: dose 2 mg/kg, route oral, time infinity; settings: in vivo; outline: as §2
[19] = Terminal half life in ICR mouse at 2 mg/kg, po by LC-MS-MS analysis; type: ADME, organism-based; settings: in vivo, read-out: beta t1/2 (converted); outline: as §2
[20] = Toxicity in ICR mouse assessed as effect on organ index at 30 mg/kg, po administered once daily for 14 consecutive days; type: organism-based; settings: in vivo; outline: as §1
[21] = Terminal half life in Sprague-Dawley rat at 1 mg/kg, iv by LC-MS-MS analysis; type: ADME, organism-based; settings: in vivo, read-out: beta t1/2 (converted)
[22] = AUCt in Sprague-Dawley rat at 2 mg/kg, po by LC-MS-MS analysis; type: ADME, organism-based; settings: in vivo
Mus musculus [23] = assay: Anti-diabetic activity in db/db mouse assessed as reduction in fasting blood glucose at 10 mg/kg, po dosed once weekly for 8 weeks; type: functional; parameters: scale not given: the % may be the effect or the level left
[24] = Tmax in ICR mouse at 2 mg/kg, po by LC-MS-MS analysis; type: ADME, organism-based; settings: in vivo; outline: as §2
[25] = Tmax in Sprague-Dawley rat at 2 mg/kg, po by LC-MS-MS analysis; type: ADME, organism-based; settings: in vivo
[26] = Toxicity in db/db mouse assessed as induction of discomfort signs at 3 to 10 mg/kg, po dosed once weekly for 8 weeks; type: organism-based; settings: in vivo, 1344 h
[27] = biological target: Voltage-gated inwardly rectifying potassium channel KCNH2 (Homo sapiens, UniProt Q12809); assay: Inhibition of human ERG by patch clamp assay
Chain of Voltage-gated inwardly rectifying potassium channel KCNH2 (Q12809 whole entry): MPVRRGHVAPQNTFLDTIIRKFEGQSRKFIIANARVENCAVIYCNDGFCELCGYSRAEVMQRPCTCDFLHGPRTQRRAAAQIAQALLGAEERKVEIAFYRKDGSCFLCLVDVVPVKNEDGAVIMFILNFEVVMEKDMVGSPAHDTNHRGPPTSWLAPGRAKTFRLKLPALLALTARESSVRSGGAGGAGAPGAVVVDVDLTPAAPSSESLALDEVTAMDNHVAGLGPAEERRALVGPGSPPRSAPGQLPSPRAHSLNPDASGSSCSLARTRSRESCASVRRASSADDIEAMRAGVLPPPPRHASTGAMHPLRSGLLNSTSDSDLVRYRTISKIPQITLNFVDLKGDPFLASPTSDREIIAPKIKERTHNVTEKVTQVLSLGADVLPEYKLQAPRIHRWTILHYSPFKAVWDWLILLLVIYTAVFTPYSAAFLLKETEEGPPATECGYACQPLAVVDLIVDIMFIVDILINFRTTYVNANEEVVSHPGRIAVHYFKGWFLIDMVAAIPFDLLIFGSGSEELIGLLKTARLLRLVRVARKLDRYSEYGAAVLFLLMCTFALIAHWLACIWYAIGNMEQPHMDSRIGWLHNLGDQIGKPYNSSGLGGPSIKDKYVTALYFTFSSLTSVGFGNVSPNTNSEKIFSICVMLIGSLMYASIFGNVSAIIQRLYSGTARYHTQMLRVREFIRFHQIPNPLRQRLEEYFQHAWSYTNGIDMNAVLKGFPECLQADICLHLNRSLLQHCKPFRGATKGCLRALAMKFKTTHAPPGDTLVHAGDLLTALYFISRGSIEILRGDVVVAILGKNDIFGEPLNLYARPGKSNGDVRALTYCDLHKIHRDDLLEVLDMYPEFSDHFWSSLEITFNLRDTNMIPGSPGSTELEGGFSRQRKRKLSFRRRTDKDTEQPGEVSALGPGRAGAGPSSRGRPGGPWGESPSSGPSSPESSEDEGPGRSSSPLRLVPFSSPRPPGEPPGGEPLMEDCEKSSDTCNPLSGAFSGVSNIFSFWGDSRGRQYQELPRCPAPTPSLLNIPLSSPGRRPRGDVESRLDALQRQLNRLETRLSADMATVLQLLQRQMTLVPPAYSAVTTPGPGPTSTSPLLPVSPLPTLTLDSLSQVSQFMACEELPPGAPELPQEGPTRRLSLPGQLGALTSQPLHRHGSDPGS

[28] = Cmax in Sprague-Dawley rat at 2 mg/kg, po by LC-MS-MS analysis; type: ADME, organism-based; parameters: dose 2 mg/kg, route oral; settings: in vivo
[29] = Cmax in Sprague-Dawley rat at 1 mg/kg, iv by LC-MS-MS analysis; type: ADME, organism-based; parameters: dose 1 mg/kg, route intravenous; settings: in vivo
[30] = Toxicity in ICR mouse assessed as effect on body weight at 30 mg/kg, po administered once daily for 14 consecutive days; type: organism-based; settings: in vivo; outline: as §1
[31] = Toxicity in db/db mouse assessed as induction of distress signs at 3 to 10 mg/kg, po dosed once weekly for 8 weeks; type: organism-based; settings: in vivo, 1344 h
Rattus norvegicus = assay: Initial plasma concentration in Sprague-Dawley rat at 2 mg/kg, po by LC-MS-MS analysis; type: ADME, organism-based; settings: in vivo
[32] = Toxicity in ICR mouse assessed at 300 mg/kg, po administered as single dose; type: organism-based; settings: in vivo
Outline: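 ICR mice given a single oral dose of 300 mg/kg to assess acute toxicity.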

[33] = MRT (0 to infinity) in ICR mouse at 2 mg/kg, po by LC-MS-MS analysis; type: ADME, organism-based; settings: in vivo; outline: as §2
Mus musculus [34] = assay: Anti-diabetic activity in db/db mouse assessed as HbA1c levels at 10 mg/kg, po dosed once weekly for 8 weeks; type: functional
Mus musculus [35] = assay: Anti-diabetic activity in 8 hrs-fasted ICR mouse assessed as increase in insulin levels at 3 mg/kg, po pretreated for 60 mins followed by glucose challenge by OGTT; type: functional, organism-based
Outline: (§4)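 Male ICR mice (n = 10/group), fasted 8 h, dosed orally at 0.3, 1 or 3 mg/kg 1 h before oral glucose at 3 g/kg. Blood was collected at 0, 5 and 10 min into tubes with valine pyrrolidide and EDTA. Active GLP-1[7-36 amide] and insulin measured by kit. Two-way ANOVA with Fisher's LSD against vehicle.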

[36] = MRT (0 to infinity) in Sprague-Dawley rat at 1 mg/kg, iv by LC-MS-MS analysis; type: ADME, organism-based; settings: in vivo
[37] = Volume of distribution at steady state in Sprague-Dawley rat at 1 mg/kg, iv by LC-MS-MS analysis; type: ADME, organism-based; settings: in vivo, read-out: Vdss
Mus musculus [38] = assay: Anti-diabetic activity in 8 hrs-fasted ICR mouse assessed as reduction in blood glucose AUC (0 to 120 mins)at 0.3 mg/kg, po pretreated for 60 mins followed by glucose challenge and measured after 120 mins post glucose challenge by OGTT relative to control; type: functional; outline: as §3
[39] = AUC (0 to infinity) in Sprague-Dawley rat at 1 mg/kg, iv by LC-MS-MS analysis; type: ADME, organism-based; parameters: dose 1 mg/kg, route intravenous, time infinity; settings: in vivo
[40] = AUCt in ICR mouse at 2 mg/kg, po by LC-MS-MS analysis; type: ADME, organism-based; settings: in vivo; outline: as §2
Mus musculus [41] = assay: Anti-diabetic activity in mouse assessed as inhibition of DPP4 in plasma at 3 mg/kg, po administered as single dose pretreated for 60 mins followed by glucose challenge and measured over 168 hrs post dose
Mus musculus [42] = assay: Anti-diabetic activity in 6 h-fasted db/db mouse assessed as inhibition of DPP4 in plasma at 10 mg/kg, po administered as single dose pretreated for 60 mins followed by glucose challenge and measured after 120 mins post glucose challenge by OGTT; type: functional, organism-based
Mus musculus [43] = assay: Anti-diabetic activity in 8 hrs-fasted ICR mouse assessed as increase in GLP1 levels at 1 mg/kg, po pretreated for 60 mins followed by glucose challenge and measured 5 to 10 mins post glucose challenge by OGTT relative to control; type: functional; outline: as §4
Mus musculus [44] = assay: Anti-diabetic activity in db/db mouse assessed as increase in glucose-induced insulin secretion at 10 mg/kg, po dosed once weekly for 8 weeks pretreated for 60 mins followed by glucose challenge and measured after 120 mins post glucose challenge by OGTT relative to control; type: functional
Mus musculus [45] = assay: Anti-diabetic activity in 8 hrs-fasted ICR mouse assessed as increase in insulin levels at 1 mg/kg, po pretreated for 60 mins followed by glucose challenge by OGTT; type: functional, organism-based; outline: as §4

## COc1cc2c3c(ccc2cc1C#N)O[C@H](c1cc(F)c(F)cc1F)[C@@H](N)C3
[1]
  Activity: Non-Toxic
[2]
  Drug uptake: Active
[3]
  AUC(0-t): 11800 ng·h/mL
[4]
  Cmax: 1770 ng/mL
Mus musculus [5]
  C0: 1773.37 ng/mL
[6]
  Activity: Non-Toxic
Mus musculus [7]
  inhibition in vivo at 3 mg/kg: 27.2%
Mus musculus [8]
  Activity: 24.7%
[9]
  C0: 2010 ng/mL
[10]
  Drug uptake: Active
Mus musculus [11]
  inhibition in vivo at 10 mg/kg: 18.3%
[12]
  clearance: 1.1 mL/min/kg
Mus musculus [13]; 168 h
  inhibition in vivo at 3 mg/kg: ≤ 80%
[14]
  Activity: Non-Toxic
Mus musculus [15]
  Activity: Active
[16]
  Activity: Non-Toxic
[17]
  bioavailability: 98.5%
[18]
  AUC(0-inf): 85600 ng·h/mL
[19]
  half-life: 25.3 h
[20]
  Activity: Non-Toxic
[21]
  half-life: 11.9 h
[22]
  AUC(0-t): 23200 ng·h/mL
Mus musculus [23]
  Activity: 33.1%
[24]
  Tmax: 10.2 h
[25]
  Tmax: 6.67 h
[26]
  Activity: Non-Toxic
[27]
  IC50: > 40 µM
[28]
  Cmax: 1390 ng/mL
[29]
  Cmax: 2010 ng/mL
[30]
  Activity: Non-Toxic
[31]
  Activity: Non-Toxic
Rattus norvegicus
  C0: 1387.47 ng/mL
[32]
  Activity: Non-Toxic
[33]
  MRT inf: 40.7 h
Mus musculus [34]
  Activity: 3.56%
Mus musculus [35]
  Activity: Active
[36]
  MRT inf: 15.9 h
[37]
  Vd: 2.07 L/kg
Mus musculus [38]
  inhibition in vivo at 0.3 mg/kg: 16.4%
[39]
  AUC(0-inf): 15400 ng·h/mL
[40]
  AUC(0-t): 82000 ng·h/mL
Mus musculus [41]
  inhibition in vivo at 3 mg/kg: > 80%

## CS(=O)(=O)n1cc2c(n1)CN([C@H]1CO[C@H](c3cc(F)ccc3F)[C@@H](N)C1)C2 [OMARIGLIPTIN]
Mus musculus [7]
  inhibition in vivo at 3 mg/kg: 22.1%
Mus musculus [11]
  inhibition in vivo at 10 mg/kg: 8.3%
Mus musculus [13]
  inhibition: Active
Mus musculus [42]
  inhibition: Active
Mus musculus [15]
  Activity: Active
Mus musculus [43]
  fold change (FC): 1.6 - 1.7
Mus musculus [44]
  fold change (FC): 1.8
Mus musculus [45]
  Activity: Active
Mus musculus [23]
  Activity: 26.6%
Mus musculus [34]
  Activity: Active
Mus musculus [38]
  inhibition in vivo at 0.3 mg/kg: 14.6%
